These results are taken from ChEMBL document CHEMBL1926665, “Anti-AIDS agents 85. Design, synthesis, and evaluation of 1R,2R-dicamphanoyl-3,3-dimethyldihydropyrano-[2,3-c]xanthen-7(1H)-one (DCX) derivatives as novel anti-HIV agents” (Eur J Med Chem, 2012).

In general, EC50 refers to the concentration that produces a half-maximal response. As usually defined, the CC50 is the concentration at which the toxic effect on the cells reaches its halfway point. Lower therefore signals harm at low concentration.

Data set [1] has as its system Human immunodeficiency virus 1. Put plainly: Antiviral activity against wild type HIV1 NL4-3 infected in human TZM-bl cells after 48 hrs by luciferase reporter gene assay. The data set is classed as functional, organism-based. Conditions: Human immunodeficiency virus 1, NL4-3, TZM-bl. The procedure, abridged: (§1)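 Single-round infection of TZM-bl cells (NL4-3 or RTMDR1 strain), with luciferase reporter read-out. Virus at 200 TCID50 was mixed with eight four-fold serial dilutions of sample in growth medium, then incubated 48 h. Luciferase was read by luminometer. EC50 is the concentration giving a 50% drop in RLU versus virus control after background subtraction. Values are means of at least three independent experiments.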
(In general: A reporter such as luciferase makes a cellular process visible.)

A short description of data set [2]: Cytotoxicity against human TZM-bl cells by CytoTox-Glo assay. It is filed as cell-based.
A short description of data set [3]: Selectivity index, ratio of CC50 for human TZM-bl cells to EC50 for wild type HIV1 NL4-3 infected in human TZM-bl cells. It is filed as toxicity, cell-based. Conditions: read-out: Ratio CC50/EC50. The procedure, abridged: (§2)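 Selectivity index is CC50 ÷ EC50. CC50 came from the CytoTox-Glo cytotoxicity kit run per the maker's protocol in TZM-bl cells. EC50 came from the 48 h single-round TZM-bl luciferase infection assay (200 TCID50 virus, eight four-fold dilutions) against the NL4-3 or RTMDR1 strain. Values are averaged from at least three independent experiments.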

The subject of data set [4] is Human immunodeficiency virus 1. Put plainly: Antiviral activity against drug-resistance HIV1 RTMDR1 infected in human TZM-bl cells after 48 hrs by luciferase reporter gene assay. It is filed as functional, organism-based. The note with it: Human immunodeficiency virus 1, RTMDR1, TZM-bl. An outline of the steps:
as §1

Data set [5] can be described thus: Selectivity index, ratio of CC50 for human TZM-bl cells to EC50 for drug-resistance HIV1 RTMDR1 infected in human TZM-bl cells. It is filed as toxicity, cell-based. Conditions: read-out: Ratio CC50/EC50. An outline of the steps:
as §2

Data set [6] deals with Human immunodeficiency virus 1. Put plainly: Ratio of 2-EDCP EC50 to compound EC50 for wild type HIV1 NL4-3 infected in human TZM-bl cells. It is filed as functional.
For data set [7], the system named is Human immunodeficiency virus 1. Put plainly: Antiviral activity against wild type HIV1. It is filed as functional, organism-based.
Data set [8] has as its system Human immunodeficiency virus 1. Put plainly: Antiviral activity against drug-resistance HIV1. It is filed as functional, organism-based.

`COc1cc2c(c3oc4cc(C#N)ccc4c(=O)c13)[C@@H](OC(=O)C13CCC(C)(C(=O)O1)C3(C)C)[C@@H](OC(=O)C13CCC(C)(C(=O)O1)C3(C)C)C(C)(C)O2` (stereo partly drawn) gave an EC50 in data set [1] of 200 nM. In data set [2], the CC50 is 9.08 µM. In addition, in data set [3], the selectivity ratio came to 45.4.

In the case of `COc1cc2c(c3oc4ccc(C#N)cc4c(=O)c13)[C@@H](OC(=O)C13CCC(C)(C(=O)O1)C3(C)C)[C@@H](OC(=O)C13CCC(C)(C(=O)O1)C3(C)C)C(C)(C)O2` (stereo partly drawn), in data set [1], the concentration for a half-maximal effect (EC50) stood at 290 nM. Moreover, the CC50 in data set [2] is more than 13.8 µM. In addition, the selectivity ratio in data set [3] was more than 47.8.

Consider `COc1cc2c(c3oc4ccccc4c(=O)c13)[C@@H](OC(=O)C13CCC(C)(C(=O)O1)C3(C)C)[C@@H](OC(=O)C13CCC(C)(C(=O)O1)C3(C)C)C(C)(C)O2` (stereo partly drawn), for which the figures for the EC50 in data set [1] and in data set [4] were 63 nM and 74 nM, respectively. The same compound yielded a CC50 in data set [2] of more than 14.3 µM. Besides, the selectivity ratio in data set [3] was more than 227; in data set [5], more than 193. The “Ratio EC50” value in data set [6] was 1.5.

Turning to `COc1cc2c(c3oc4ccccc4/c(=N\O)c13)[C@@H](OC(=O)C13CCC(C)(C(=O)O1)C3(C)C)[C@@H](OC(=O)C13CCC(C)(C(=O)O1)C3(C)C)C(C)(C)O2` (stereo partly drawn), a half-maximal effect in data set [1] (EC50) was put at 120 nM. In data set [2], this compound gave a CC50 of more than 13.9 µM. In addition, in data set [3], the selectivity ratio is more than 118.

In data set [1], `COc1cc2c(c3oc4c(C)cccc4c(=O)c13)[C@@H](OC(=O)C13CCC(C)(C(=O)O1)C3(C)C)[C@@H](OC(=O)C13CCC(C)(C(=O)O1)C3(C)C)C(C)(C)O2` (stereo partly drawn) had an EC50 of 1520 nM. In data set [2], this compound gave a CC50 of 4.32 µM. Further, the selectivity ratio in data set [3] came out at 2.84.

For the compound `COc1cc2c(c3oc4cc(C)ccc4c(=O)c13)[C@@H](OC(=O)C13CCC(C)(C(=O)O1)C3(C)C)[C@@H](OC(=O)C13CCC(C)(C(=O)O1)C3(C)C)C(C)(C)O2` (stereo partly drawn), the results for the concentration giving a half-maximal response (EC50) in data set [1] and in data set [4] were 95 nM and 363 nM, respectively. The compound further yielded a CC50 in data set [2] of more than 14 µM. The selectivity ratio was more than 147 in data set [3] and more than 38.6 in data set [5].

With `COc1cc2c(c3oc4ccc(C)cc4c(=O)c13)[C@@H](OC(=O)C13CCC(C)(C(=O)O1)C3(C)C)[C@@H](OC(=O)C13CCC(C)(C(=O)O1)C3(C)C)C(C)(C)O2` (stereo partly drawn), the EC50 worked out at 65 nM in data set [1] and 81 nM in data set [4]. In data set [2], the midpoint of cytotoxicity, the CC50, lay at 11.4 µM. Further, the selectivity ratio in data set [3] was 175; in data set [5], 141.

Regarding `COc1cc2c(c3oc4cccc(C)c4c(=O)c13)[C@@H](OC(=O)C13CCC(C)(C(=O)O1)C3(C)C)[C@@H](OC(=O)C13CCC(C)(C(=O)O1)C3(C)C)C(C)(C)O2` (stereo partly drawn), the figures for the EC50 in data set [1] and in data set [4] were 150 nM and 370 nM, respectively. In addition, in data set [2], the CC50 was 11.6 µM. Besides, the selectivity ratio was determined as 77.3 in data set [3] and 31.4 in data set [5].

Turning to `COc1ccc2c(=O)c3c(OC)cc4c(c3oc2c1)[C@@H](OC(=O)C12CCC(C)(C(=O)O1)C2(C)C)[C@@H](OC(=O)C12CCC(C)(C(=O)O1)C2(C)C)C(C)(C)O4` (stereo partly drawn), the midpoint of the response in data set [1], the EC50, lay at 362 nM. The same compound gave a cytotoxic concentration (CC50) in data set [2] of more than 13.7 µM. Also, the selectivity ratio in data set [3] is more than 37.8.

For the compound `COc1ccc2oc3c4c(cc(OC)c3c(=O)c2c1)OC(C)(C)[C@H](OC(=O)C12CCC(C)(C(=O)O1)C2(C)C)[C@@H]4OC(=O)C12CCC(C)(C(=O)O1)C2(C)C` (stereo partly drawn), the EC50 in data set [1] stood at 120 nM; in data set [4] it was 420 nM. In addition, in data set [2], the CC50 came out at 10.8 µM. The selectivity ratio was determined as 88.8 in data set [3] and 25.7 in data set [5].

Turning to `COc1cccc2oc3c4c(cc(OC)c3c(=O)c12)OC(C)(C)[C@H](OC(=O)C12CCC(C)(C(=O)O1)C2(C)C)[C@@H]4OC(=O)C12CCC(C)(C(=O)O1)C2(C)C` (stereo partly drawn), the midpoint of the response in data set [1], the EC50, lay at 1700 nM. Besides, the cytotoxic concentration (CC50) in data set [2] was determined as 11.6 µM. In data set [3], the selectivity ratio amounted to 6.83.

Consider `COc1cc(C)c2c(=O)c3c(OC)cc4c(c3oc2c1)[C@@H](OC(=O)C12CCC(C)(C(=O)O1)C2(C)C)[C@@H](OC(=O)C12CCC(C)(C(=O)O1)C2(C)C)C(C)(C)O4` (stereo partly drawn), for which the EC50 in data set [1] turned out to be 140 nM. Moreover, in data set [2], the CC50 was more than 26.8 µM. In addition, the selectivity ratio in data set [3] was more than 192.

In data set [1], `COc1cc2c(c3oc4cccc(O)c4c(=O)c13)[C@@H](OC(=O)C13CCC(C)(C(=O)O1)C3(C)C)[C@@H](OC(=O)C13CCC(C)(C(=O)O1)C3(C)C)C(C)(C)O2` (stereo partly drawn) showed a concentration giving a half-maximal response (EC50) of 330 nM. The compound further gave a CC50 in data set [2] of 8.1 µM. The selectivity ratio in data set [3] turned out to be 24.5.

`COc1cc2c(c3oc4c(F)cccc4c(=O)c13)[C@@H](OC(=O)C13CCC(C)(C(=O)O1)C3(C)C)[C@@H](OC(=O)C13CCC(C)(C(=O)O1)C3(C)C)C(C)(C)O2` (stereo partly drawn) yielded an EC50 in data set [1] of 230 nM. Also, in data set [2], the CC50 worked out at 7.8 µM. Also, the selectivity ratio in data set [3] is 33.9.

Regarding `COc1cc2c(c3oc4ccc(F)cc4c(=O)c13)[C@@H](OC(=O)C13CCC(C)(C(=O)O1)C3(C)C)[C@@H](OC(=O)C13CCC(C)(C(=O)O1)C3(C)C)C(C)(C)O2` (stereo partly drawn), the EC50 in data set [1] came to 100 nM; in data set [4], 160 nM. In data set [2], the CC50 was determined as 26 µM. In addition, the figures for the selectivity ratio in data set [3] and in data set [5] were 260 and 162, respectively.

On to `COc1cc2c(c3oc4cccc(F)c4c(=O)c13)[C@@H](OC(=O)C13CCC(C)(C(=O)O1)C3(C)C)[C@@H](OC(=O)C13CCC(C)(C(=O)O1)C3(C)C)C(C)(C)O2` (stereo partly drawn), for which the EC50 is 62 nM in data set [1] and 65 nM in data set [4]. Also, the CC50 in data set [2] was more than 13.9 µM. In addition, the figures for the selectivity ratio in data set [3] and in data set [5] were more than 224 and more than 214, respectively.

In turn, `COc1cc2c(c3oc4ccc(Br)cc4c(=O)c13)[C@@H](OC(=O)C13CCC(C)(C(=O)O1)C3(C)C)[C@@H](OC(=O)C13CCC(C)(C(=O)O1)C3(C)C)C(C)(C)O2` (stereo partly drawn) yielded an EC50 in data set [1] of 1470 nM. In addition, in data set [2], half-maximal cytotoxicity (CC50) was put at 9.23 µM. In data set [3], the selectivity ratio was 6.83.

The compound `COc1cc2c(c3oc4ccc(CBr)cc4c(=O)c13)[C@@H](OC(=O)C13CCC(C)(C(=O)O1)C3(C)C)[C@@H](OC(=O)C13CCC(C)(C(=O)O1)C3(C)C)C(C)(C)O2` (stereo partly drawn) gave an EC50 in data set [1] of 4530 nM. Besides, the CC50 in data set [2] was more than 25.2 µM. Moreover, the selectivity ratio in data set [3] was more than 5.55.

As to `CC1(C)Oc2ccc3c(=O)c4ccccc4oc3c2[C@@H](OC(=O)C23CCC(C)(C(=O)O2)C3(C)C)[C@H]1OC(=O)C12CCC(C)(C(=O)O1)C2(C)C` (stereo partly drawn), the EC50 is 308 nM in data set [1] and 546 nM in data set [4]. Besides, the CC50 in data set [2] was more than 29.8 µM. In addition, the selectivity ratio is more than 96.8 in data set [3] and more than 54.6 in data set [5].

Turning to `Cc1cc(=O)c2c(C)cc3c(c2o1)[C@@H](OC(=O)C12CCC(C)(C(=O)O1)C2(C)C)[C@@H](OC(=O)C12CCC(C)(C(=O)O1)C2(C)C)C(C)(C)O3` (stereo partly drawn), the EC50 in data set [7] worked out at 36 nM; in data set [8], 490 nM.

With `CCc1cc(=O)c2ccc3c(c2o1)[C@@H](OC(=O)C12CCC(C)(C(=O)O1)C2(C)C)[C@@H](OC(=O)C12CCC(C)(C(=O)O1)C2(C)C)C(C)(C)O3` (stereo partly drawn), the EC50 in data set [7] worked out at 70 nM; in data set [8], 110 nM; in data set [1], 89 nM; in data set [4], 110 nM. This compound returned a CC50 in data set [2] of 12.1 µM. For the same compound, the selectivity ratio in data set [3] came out at 136; in data set [5], 110.
